V1aR counter = V1a receptor agonism, counter-screen for OXTR agonists. CHO-V1R cells, Fluo-8 calcium fluorescence, agonist mode; 0% DMSO, 100% 3 nM vasopressin. 320,000 compounds, 0.25% hits. activation, % at 3 µM. AID 2797;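 active = activation above the mean activation of all tested compounds plus 3 SD, per screening run, cut at about 20% in these data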;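 note: signal is peak over basal fluorescence ratio across a 100 second FLIPR read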
OXTR ag = agonists of human oxytocin receptor; 320,000 compounds, 0.32% hits; CHO-OTR cells, Fluo-8 calcium fluorescence; normalized: DMSO 0%, oxytocin 100%; AID 2435; activation, % at 3 µM;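 active = activation above the mean of all tested compounds plus 3 SD, cutoff set per screening run, cut at about 20% in these data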;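 note: peak over basal fluorescence ratio from a 100 s FLIPR kinetic read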
Target sequence (P30559 whole entry, looked up): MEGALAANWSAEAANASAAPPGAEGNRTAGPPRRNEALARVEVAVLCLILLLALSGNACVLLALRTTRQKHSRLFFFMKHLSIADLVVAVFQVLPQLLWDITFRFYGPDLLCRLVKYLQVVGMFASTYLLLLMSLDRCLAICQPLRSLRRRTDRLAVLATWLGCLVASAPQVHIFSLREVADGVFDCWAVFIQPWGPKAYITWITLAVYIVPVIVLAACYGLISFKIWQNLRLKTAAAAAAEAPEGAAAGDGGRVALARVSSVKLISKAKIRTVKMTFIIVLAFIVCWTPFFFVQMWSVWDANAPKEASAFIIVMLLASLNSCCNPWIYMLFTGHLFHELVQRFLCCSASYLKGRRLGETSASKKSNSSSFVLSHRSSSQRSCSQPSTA
TAAR1 antagonist = antagonists of human TAAR1 | Q96RJ0 | CHO RD-HGA16 TAAR1, Fluo-8 calcium fluorescence, antagonist | inhibition, % at 3 µM | 360,000 compounds, 1.5% hits | AID 624466;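 active = inhibition above a per-plate cutoff, the mean inhibition of test compounds on that plate plus 3 SD, cut at about 49% in these data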;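 note: 0% = DMSO plus EC80 beta-PEA response and 100% = DMSO alone without agonist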
Target sequence (Q96RJ0 whole entry, looked up): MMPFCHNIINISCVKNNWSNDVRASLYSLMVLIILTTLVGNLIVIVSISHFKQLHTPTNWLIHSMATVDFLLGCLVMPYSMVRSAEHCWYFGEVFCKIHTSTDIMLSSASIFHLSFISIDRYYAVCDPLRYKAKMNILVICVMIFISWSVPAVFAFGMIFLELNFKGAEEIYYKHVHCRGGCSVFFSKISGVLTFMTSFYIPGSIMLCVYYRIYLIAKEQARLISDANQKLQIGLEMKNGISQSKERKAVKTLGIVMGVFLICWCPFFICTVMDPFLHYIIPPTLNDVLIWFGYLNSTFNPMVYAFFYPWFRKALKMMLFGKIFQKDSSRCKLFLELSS
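System: RD-HGA16 CHO cells with stable hTAAR1 and Gα16 | Probe or stimulus: EC80 β-phenethylamine stimulus | Dosing: 3 µM, single point | Times: Dye loading 75 min at 37 °C, then 30 min room temperature | Measured by: Fluo-8 calcium-sensitive fluorescence | Read-out basis: % inhibition of agonist calcium response | Replicates: n of 1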
OXTR potentiate = potentiates the human oxytocin receptor response. activation, % at 3 µM. CHO-OTR cells, Fluo-8 calcium fluorescence, potentiator mode; 0% = oxytocin EC15, 100% = EC100. 320,000 compounds, 0.061% hits. P30559;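 active = activation above that plate's cutoff, the mean activation of tested compounds plus 3 SD, cut at about 6.6% in these data, passing the limit was not always enough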;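 note: 100% uses oxytocin at 75 nM as the full agonist control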
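Material: CHO-OTR cells, human receptor; compound dosing: single dose, 3.0 µM nominal final compound concentration; schedule: 6 min compound pre-incubation at room temperature, 100 s kinetic read; measured by: kinetic Fluo-8 calcium fluorescence; read-out basis: % activation vs EC15 and EC100 oxytocin; controls: EC15 oxytocin alone as 0%, 75 nM oxytocin as 100%; replicates: singlicate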
TAAR1 ag = human TAAR1 agonism. CHO RD-HGA16 TAAR1, Fluo-8 calcium fluorescence; vehicle wells 0%, saturating PEA agonist 100%. 360,000 compounds, 0.99% hits. Q96RJ0. AID 624467. activation, % at 3 µM;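 active = activation above the mean activation of all test compounds in the run plus 3 SD, cut at about 38% in these data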
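Benchmarks: low control DMSO, high control PEA (EC100); System: CHO RD-HGA16 cells carrying human TAAR1 plus Gα16; Detection: Fluo-8 fluorescence, 5 s baseline then 140 s kinetic read; Schedule: 17-24 h plating, Fluo-8 75 min 37 °C, 30 min RT; Read-out basis: % activation from peak over basal fluorescence ratio, DMSO-to-PEA scaled.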
TAAR1 nonsel count = nonselective antagonism, TAAR1 counter-screen. counterscreen cell line, calcium fluorescence, antagonist mode. AID 651780. 2,400 compounds, 77% hits. shares compounds with TAAR1 antagonist. inhibition, % at 3 µM; in the data active = inhibition above about 22%;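 note: CHO-Ga16 host cells stimulated with ATP at an EC80 level; 0% = agonist EC80 plus vehicle and 100% = vehicle without agonist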
TAAR1 ant conf = confirmation of human TAAR1 antagonists. shares compounds with TAAR1 antagonist. 2,400 compounds, 40% hits. TAAR1-expressing cells, fluorescence antagonist read-out. inhibition, % at 3 µM; in the data active = inhibition above about 49%;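 note: CHO-Ga16 host cells challenged with agonist PEA near its EC80; 0% = agonist at EC80 plus vehicle and 100% = vehicle with no agonist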
Ga16 ag counter = nonselective Ga16 agonist in TAAR1 antagonist counter-screen | shares compounds with TAAR1 antagonist | Ga16-expressing cells, calcium fluorescence, agonist counterscreen | activation, % at 3 µM | 2,400 compounds, 18% hits; in the data active = activation above about 12%;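 note: 0% = vehicle wells and 100% = saturating stimulus response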
TAAR1 ag counter = activates human TAAR1 in antagonist counter-screen; shares compounds with TAAR1 antagonist; hTAAR1 cell line, fluorescence activation, agonist mode; activation, % at 3 µM; 2,400 compounds, 2% hits; AID 651955; in the data active = activation above about 37%;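 note: CHO cells stably expressing TAAR1 with calcium dye readout; 0% = DMSO vehicle and 100% = full agonist response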
Active calls of the source: *; · = no result given. This is a sample that favours compounds with a hit; in the whole collection about 2.3% have one here.

SMILES | V1aR counter | OXTR ag | TAAR1 antagonist | OXTR potentiate | TAAR1 ag | TAAR1 nonsel count | TAAR1 ant conf | Ga16 ag counter | TAAR1 ag counter
CCCCCCC(=O)N(O)C1CC(=O)N(c2ccc(Br)cc2)C1=O (centres undefined) | 0 | 0 | 106* | -5 | -4 | 12 | 13 | 2 | 1
CCOc1ccc(-n2c(C)cc(/C=N\NC(=O)CC(=O)NC3CCCCC3)c2C)cc1 | 2 | 0 | 57* | -8 | 0 | 25* | 47 | 5 | -1
C[N+]1(CCN2C(=O)C3CC=C(Cl)CC3C2=O)CCOCC1 (centres undefined) | 2 | 0 | 9 | -4 | 8 | · | · | · | ·
N#Cc1c(-c2cccc(Br)c2)cc(-c2cccnc2)nc1N | 3 | 1 | 56* | -12 | 5 | 21 | 38 | 7 | 11
CC1(C(=O)Nc2ccc(F)cc2F)CCN1C(=O)Cc1ccc(Cl)cc1Cl (centres undefined) | · | · | -7 | · | -3 | · | · | · | ·
CCOC(=O)C1CCCN(C(=O)COc2ccc(C(=O)c3ccccc3)cc2)C1 (centres undefined) | · | · | -10 | · | 2 | · | · | · | ·
O=C(COc1ccccc1-c1ccccc1)NCCN1C(=O)S/C(=C\c2cccnc2)C1=O | 0 | 2 | 70* | -6 | 11 | 39* | 46 | 12* | 9
CC(C(=O)Nc1cc([N+](=O)[O-])ccc1Cl)N1CCN(c2ccccc2O)CC1 (centres undefined) | 0 | -2 | 16 | -7 | 5 | · | · | · | ·
CC(=O)CSc1ccc(-c2nc3ccccc3[nH]2)cn1 | 0 | 1 | 13 | -2 | 4 | · | · | · | ·
CCn1c(SCC(=O)N2CCOCC2)nnc1-c1ccco1 | 1 | 0 | -9 | -1 | -1 | · | · | · | ·
CCN=C1SC(CC(=O)Nc2ccccc2)C(=O)N1CC (centres undefined) | 1 | 0 | 67* | -14 | 20 | 34* | 59* | 10 | 9
Cc1ccc(Sc2ccc(C(=O)NC(C)C)cc2[N+](=O)[O-])cc1 | 0 | -2 | -5 | -6 | 5 | · | · | · | ·
O=C1NC2(CCCCCC2)C(=O)N1Cc1cccc([N+](=O)[O-])c1 | 1 | 0 | 101* | -15 | -2 | 0 | 5 | 1 | 5
Cc1c(C(=O)Nc2ccc(F)cc2)oc2ccc(S(=O)(=O)N3CCC4(CC3)OCCO4)cc12 | 9 | 13 | 62* | -8 | 24 | 40* | 50* | 12* | 9
O=C1CC(N2CCN(c3ccc(O)cc3)CC2)C(=O)N1Cc1cccs1 (centres undefined) | 1 | 2 | 5 | -14 | 3 | · | · | · | ·
CCOC(=O)N1CCN(Cc2nc3ccc([N+](=O)[O-])cc3c(=O)n2-c2ccccc2F)CC1 | 1 | -1 | 71* | 0 | 19 | 11 | 15 | 4 | 9
CC1C(=O)N(Cc2cn(CCC3OCCCO3)nn2)CCS(=O)(=O)N1Cc1ccc(-c2ccc(Cl)cc2)cc1 (centres undefined) | · | · | 87* | · | 19 | 45* | 59* | 16* | 10
CCN(C(=O)COc1cc(=O)n(CC)c2ccccc12)c1cccc(Cl)c1 | 2 | 1 | 3 | -11 | 12 | · | · | · | ·
COc1ccc(S(=O)(=O)N2CCN(C(=O)c3cc(-c4ccccc4OC)n[nH]3)CC2)cc1 | 6 | 10 | 76* | -23 | 10 | 25* | 39 | 8 | 6
CCC(=O)Nc1nnc(-c2ccccn2)o1 | 0 | 0 | 1 | -11 | 1 | · | · | · | ·
c1ccc(CCc2ccccc2-c2nc(-c3ccccn3)no2)cc1 | 0 | -2 | 51* | -4 | 19 | 12 | 31 | 9 | 16
Cc1ccc(-c2csc(C(O)c3ccc(F)cc3)n2)cc1C (centres undefined) | · | · | 16 | · | 0 | · | · | · | ·
O=C1N[C@@H](c2ccccc2)COC(=O)[C@H](Cc2ccc(F)cc2)C/C=C\C[C@H]1CC(=O)N(CCO)Cc1ccccc1 | · | · | 18 | · | 6 | · | · | · | ·
CC(C)[C@H](NS(=O)(=O)c1ccc2c(c1)OCCO2)C(=O)OCC(=O)Nc1cccc(Cl)c1Cl | 5 | 0 | 28 | -10 | 7 | · | · | · | ·
Cc1ccccc1CSCCC(=O)NCCC1=CCCCC1 | -1 | -1 | 53* | -11 | 7 | 8 | 39 | 3 | 5
SMILES | V1aR counter | OXTR ag | TAAR1 antagonist | OXTR potentiate | TAAR1 ag | TAAR1 nonsel count | TAAR1 ant conf | Ga16 ag counter | TAAR1 ag counter
CCC(C)Sc1ccc([C@@H]2[C@H]3C(=O)N(C)C(=O)[C@H]3[C@]3(C(=O)OC)CCCN23)cc1 (some centres undefined) | 1 | 1 | 15 | -1 | 0 | · | · | · | ·
S=C(NC1CCCC1)NC1CCCC1 | 0 | -1 | 2 | -7 | 1 | · | · | · | ·
O=C(NCCOc1ccc(F)cc1)c1ccccc1SCc1ccccc1 | 0 | 0 | 60* | -13 | 10 | 30* | 53* | 7 | 3
C=CC[C@H](CC(=O)N[C@H](CO)Cc1ccccc1)C(=O)N[C@@H](COC(=O)[C@@H](CC=C)CC(=O)OC(C)(C)C)Cc1c[nH]c2ccccc12 | 1 | 0 | 63* | -8 | 23 | 30* | 37 | 4 | 4
CCCCn1c(O)c(N=NC(=O)c2ccco2)c2ccccc21 | 0 | -3 | 52* | -7 | 12 | 15 | 37 | 7 | 13
COc1ccc(CNC(=O)[C@H](C)[C@@H]2C[C@@]2(C)[C@@H](NC(=O)OCc2ccccc2)c2ccccc2)cc1OC | 2 | 0 | 28 | -7 | 18 | · | · | · | ·
NC(=O)c1c(NC(=O)COC(=O)c2ccc(O)c(Cl)c2)sc2c1CCCC2 | -1 | 0 | -21 | -8 | -2 | · | · | · | ·
COc1ccccc1OCc1ccc(C(=O)NCC2CCCO2)cc1 (centres undefined) | 1 | 1 | -3 | -3 | 8 | · | · | · | ·
c1ccc(N(c2ccccc2)c2nc(-n3ccnc3)nc(-n3ccnc3)n2)cc1 | 0 | -1 | 104* | -10 | 34 | 56* | 96* | 27* | 43*
C=CCNc1nc(N(c2ccccc2)c2ccccc2)nc(-n2ccnc2)n1 | 0 | -1 | 95* | -4 | 37 | 47* | 84* | 10 | 18
CC(C)[C@H](NC(=O)OCc1ccccc1)C(=O)OCC(=O)c1ccccc1 | 0 | -2 | -3 | -6 | 1 | · | · | · | ·
CCOc1ccc2ncc(S(=O)(=O)c3ccccc3)c(N3CCC4(CC3)OCCO4)c2c1 | -1 | -2 | 49* | 1 | 4 | 13 | 42 | 3 | 3

Screening data (PubChem BioAssay)
